We go through 6 molecules from ChEMBL document CHEMBL4321882, “α-Helix-Mimicking Sulfono-γ-AApeptide Inhibitors for p53-MDM2/MDMX Protein-Protein Interactions” (J Med Chem, 2020).

The target in data set [1] is T1, E3 ubiquitin-protein ligase Mdm2 (Homo sapiens, UniProt Q00987). The experiment in a line: Binding affinity to human MDM2 expressed in Escherichia coli expression system by using (FITC)-labeled p53 peptide based fluorescence polarization competitive assay. (Polarisation of emitted light reports the rotation of a fluorescent probe.)
Target sequence in this assay (Q00987 whole entry): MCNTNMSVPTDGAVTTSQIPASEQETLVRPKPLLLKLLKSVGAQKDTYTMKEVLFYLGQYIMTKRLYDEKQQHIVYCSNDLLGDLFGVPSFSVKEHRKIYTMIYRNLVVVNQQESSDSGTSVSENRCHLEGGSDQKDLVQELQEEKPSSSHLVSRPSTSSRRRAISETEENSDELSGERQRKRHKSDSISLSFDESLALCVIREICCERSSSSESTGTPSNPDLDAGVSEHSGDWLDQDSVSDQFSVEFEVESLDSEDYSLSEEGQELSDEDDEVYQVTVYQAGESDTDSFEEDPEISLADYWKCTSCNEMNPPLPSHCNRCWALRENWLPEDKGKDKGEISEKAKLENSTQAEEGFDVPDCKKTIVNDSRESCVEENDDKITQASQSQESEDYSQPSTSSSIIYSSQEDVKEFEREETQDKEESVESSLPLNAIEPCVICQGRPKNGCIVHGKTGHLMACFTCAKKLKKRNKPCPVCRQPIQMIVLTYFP
Data set [2] is described as follows: Enzymatic stability assessed as alpha-chymotrypsin (unknown origin)-mediated compound hydrolysis at pH 7.8 at 0.1 mg/ml incubated for 24 hrs by HPLC-MS analysis. It counts as ADME. As to conditions: human, buffer, pH 7.8, 24 h. The essentials: (§1)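 Compound (0.1 mg/mL) was incubated with 0.1 mg/mL α-chymotrypsin or pronase in 100 mM ammonium bicarbonate, pH 7.8, at 37 °C for 24 h. Mixtures were concentrated by speed vacuum to remove water and buffer salt. Residual compound was then analysed by HPLC-MS.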

Data set [3] addresses T1, E3 ubiquitin-protein ligase Mdm2. The experiment in a line: Potency index, ratio of p53 IC50 to test compound IC50 for binding affinity to human MDM2 expressed in Escherichia coli expression system by using (FITC)-labeled p53 peptide based fluorescence polarization competitive assay.
Target sequence in this assay (Q00987 whole entry, looked up): as the sequence (Q00987 whole entry) above
The target in data set [4] is Cellular tumor antigen p53 (Homo sapiens) (UniProt P04637). The experiment in a line: Activation of p53 in human U2OS cells cotransfected with BP100-luc and CMV-lacZ gene assessed as luciferase gene expression at 30 uM incubated for 18 hrs by p53-dependent luciferase transcriptional activation assay. It counts as cell-based. A digest of the protocol:
(§2)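 U2OS cells stably carrying the p53-responsive BP100-luc reporter and a CMV-lacZ control were seeded at 100,000 per well 24 h before dosing at 30 μM. Lysates were assayed for luciferase and β-gal activity. […] Each value is the average of at least three measurements, with standard deviation.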

The target is the same in data set [5]. Briefly: Activation of p53 in human U2OS cells cotransfected with BP100-luc and CMV-lacZ gene assessed as lacZ gene expression at 30 uM incubated for 18 hrs by p53-dependent luciferase transcriptional activation assay. It counts as cell-based. The essentials: as §2
In data set [6] the target is T2, Protein Mdm4 (Homo sapiens, UniProt O15151).
T2 sequence (O15151 whole entry): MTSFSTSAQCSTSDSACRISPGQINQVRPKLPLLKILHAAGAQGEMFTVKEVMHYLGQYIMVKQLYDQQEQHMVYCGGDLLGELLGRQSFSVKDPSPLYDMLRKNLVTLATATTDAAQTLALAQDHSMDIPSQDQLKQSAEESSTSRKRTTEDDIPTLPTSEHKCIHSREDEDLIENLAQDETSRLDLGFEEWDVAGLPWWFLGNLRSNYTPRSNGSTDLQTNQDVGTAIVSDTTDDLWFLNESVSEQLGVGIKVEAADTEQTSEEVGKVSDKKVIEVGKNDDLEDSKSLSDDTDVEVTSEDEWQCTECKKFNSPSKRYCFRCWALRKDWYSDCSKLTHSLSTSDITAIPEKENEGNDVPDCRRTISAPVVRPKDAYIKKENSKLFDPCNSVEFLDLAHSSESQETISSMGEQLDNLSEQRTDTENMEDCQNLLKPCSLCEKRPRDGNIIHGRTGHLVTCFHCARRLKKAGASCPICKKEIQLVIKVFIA
Briefly: Binding affinity to MDMX (unknown origin) by using (FITC)-labeled p53 peptide based fluorescence polarization competitive assay.

A short description of data set [7]: Enzymatic stability assessed as pronase (unknown origin)-mediated compound hydrolysis at pH 7.8 at 0.1 mg/ml incubated for 24 hrs by HPLC-MS analysis. It counts as ADME. As to conditions: buffer, pH 7.8, 24 h. A digest of the protocol: as §1
For data set [8], the target named is T3, Tumour suppressor p53/oncoprotein Mdm2 (Homo sapiens) (UniProt P04637+Q00987). The experiment in a line: Inhibition of MDM2/p53 interaction in human U2OS cells assessed as increase in MDM2 level at 30 uM incubated for 16 hrs by Western blot analysis. It counts as cell-based. A digest of the protocol:
(§3)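 Exponentially growing U2OS cells were treated at 30 μM for 16 h, then lysed in RIPA with 1 mM PMSF and protease inhibitors. Lysates were resolved by SDS-PAGE and blotted. Blots were blocked in PBS with 5% milk and 0.1% Tween 20.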
(In general: A western blot detects proteins with antibodies after separation by electrophoresis.)

Data set [9] deals with T3, Tumour suppressor p53/oncoprotein Mdm2 (Homo sapiens). The experiment in a line: Inhibition of MDM2/p53 interaction in human U2OS cells assessed as increase in p53 level at 30 uM incubated for 16 hrs by Western blot analysis. It counts as cell-based. The essentials: as §3
Data set [10] shares this target. The experiment in a line: Inhibition of MDM2/p53 interaction in human U2OS cells assessed as increase in p21 level at 30 uM incubated for 16 hrs by Western blot analysis. It counts as cell-based. A digest of the protocol:
as §3

Data set [11] concerns HCT-116. Briefly: Antiproliferative activity against human HCT116 cells expressing wild-type p53 assessed as reduction in cell viability at 200 uM incubated for 48 hrs by MTT assay. (Formazan colour is commonly taken as a measure of viable cells.)
The test system of data set [12] is HCT-116. The experiment in a line: Antiproliferative activity against human HCT116 cells harboring p53 deletion mutant assessed as reduction in cell viability at 200 uM incubated for 48 hrs by MTT assay.
The target of data set [13] is T1, E3 ubiquitin-protein ligase Mdm2. Briefly: Binding affinity to human MDM2 (17-125 residues) by NMR spectroscopic analysis. A digest of the protocol:
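Uniformly 15N/13C-labelled human MDM2 residues 17–125 was analysed free and with ligand. Sensitivity-enhanced 1H–15N HSQC and 3D HNCA spectra were recorded for resonance assignment. Buffer was 50 mM sodium phosphate, 100 NaCl, 1 mM EDTA, 0.02% sodium azide and 2 mM DTT, pH 6.8, with 10% D2O.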
Target sequence in this assay (Q00987 whole entry, looked up): as the sequence (Q00987 whole entry) above

For data set [14] the target is unchanged. The experiment in a line: Potency index, ratio of p53 binding affinity to compound binding affinity to human MDM2 (17-125 residues) by NMR spectroscopic analysis.
Target sequence in this assay (Q00987 whole entry, looked up): as the sequence (Q00987 whole entry) above

The structures appear in SMILES notation. The source made the active and inactive calls. The rule behind the calls is not given here.

Sequence of Cellular tumor antigen p53 (Homo sapiens) (P04637 whole entry, looked up): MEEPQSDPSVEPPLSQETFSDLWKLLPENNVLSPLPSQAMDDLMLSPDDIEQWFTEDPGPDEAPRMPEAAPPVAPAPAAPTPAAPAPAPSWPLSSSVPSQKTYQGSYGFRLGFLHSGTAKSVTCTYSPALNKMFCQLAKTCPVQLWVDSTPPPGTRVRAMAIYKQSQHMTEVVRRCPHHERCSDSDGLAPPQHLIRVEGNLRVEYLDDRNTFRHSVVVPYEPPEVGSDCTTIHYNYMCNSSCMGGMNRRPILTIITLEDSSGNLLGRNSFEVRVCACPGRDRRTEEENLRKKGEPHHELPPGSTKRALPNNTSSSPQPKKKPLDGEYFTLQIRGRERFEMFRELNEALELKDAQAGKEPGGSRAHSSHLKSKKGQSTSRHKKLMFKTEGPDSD
T3 sequence (P04637 whole entry, looked up): as above
T3 sequence (Q00987 whole entry, looked up): as the sequence (Q00987 whole entry) above

As a reminder, the IC50 is the point on the concentration scale where inhibition reaches its midpoint. With `CC(=O)N[C@@H](CC(C)C)CN(CC(=O)N[C@@H](Cc1ccccc1)CN(CC(=O)N[C@@H](CCC(=O)O)CN(CC(=O)N[C@@H](C)CN(CC(=O)N[C@@H](CCCCN)CN(CC(=O)N[C@@H](CC(C)C)CN(CC(=O)N[C@@H](C)CN(CC(N)=O)S(C)(=O)=O)S(=O)(=O)CC(C)C)S(C)(=O)=O)S(C)(=O)=O)S(C)(=O)=O)S(C)(=O)=O)S(=O)(=O)c1ccc(Cl)cc1`, in data set [1], the IC50 entry was “Not Active”.

In general, Kd refers to a measure of binding affinity in units of concentration. Regarding `CC(=O)N[C@@H](CC(C)C)CN(CC(=O)N[C@@H](Cc1ccccc1)CN(CC(=O)N[C@@H](CCC(=O)O)CN(CC(=O)N[C@@H](Cc1c[nH]c2ccccc12)CN(CC(=O)N[C@@H](CCCCN)CN(CC(=O)N[C@@H](CC(C)C)CN(CC(=O)N[C@@H](C)CN(CC(N)=O)S(C)(=O)=O)S(=O)(=O)CC(C)C)S(C)(=O)=O)S(C)(=O)=O)S(C)(=O)=O)S(C)(=O)=O)S(=O)(=O)c1ccc(Cl)cc1`, the Stability entry in [2] and in data set [7] was “Stable” in each case. Also, the Kd in [1] stood at 0.057 µM; in data set [6], 0.37 µM. The IC50 in data set [1] (read-out: IC50) is 2.8 µM; in [6] it was 6 µM. Moreover, the Ratio IC50 in [3] amounted to 1.5. In [4], the result was Active. In addition, the outcome in [5] was inactive.

Regarding `CC(=O)N[C@@H](CC(C)C)CN(CC(=O)N[C@@H](Cc1ccccc1)CN(CC(=O)N[C@@H](CCC(=O)O)CN1CC(=O)N[C@@H](Cc2c[nH]c3ccccc23)CN(S(C)(=O)=O)CC(=O)N[C@@H](CCCCN)CN(CC(=O)N[C@@H](CC(C)C)CN(CC(=O)N[C@@H](C)CN(CC(N)=O)S(C)(=O)=O)S(=O)(=O)CC(C)C)S(=O)(=O)CCCC/C=C/CCCCS1(=O)=O)S(C)(=O)=O)S(=O)(=O)c1ccc(Cl)cc1`, the Stability entry in [2] and in data set [7] was “Stable” in each case. The IC50 in data set [1] (read-out: IC50) amounted to 1.9 µM; in data set [6], 3.9 µM. In addition, in [4], the Activity was found to be 70%. The inhibition result in data set [8], in data set [9], in data set [10] and in data set [11] was “Active” throughout. For the same molecule, the outcome in data set [12] was Active.

`CC(=O)N[C@@H](CC(C)C)CN(CC(=O)N[C@@H](Cc1ccccc1)CN(CC(=O)N[C@@H](CCC(=O)O)CN(CC(=O)N[C@@H](Cc1c[nH]c2ccccc12)CN(CC(=O)N[C@@H](CCCCN)CN(CC(=O)N[C@@H](CC1CCCCC1)CN(CC(=O)N[C@@H](C)CN(CC(N)=O)S(C)(=O)=O)S(=O)(=O)CC(C)C)S(C)(=O)=O)S(C)(=O)=O)S(C)(=O)=O)S(C)(=O)=O)S(=O)(=O)c1ccc(Cl)cc1`: the Stability result in data set [2] and in data set [7] was “Stable” throughout.

In the case of `CC(=O)N[C@@H](CC(C)C)CN(CC(=O)N[C@@H](Cc1ccccc1)CN(CC(=O)N[C@@H](CCC(=O)O)CN(CC(=O)N[C@@H](Cc1c[nH]c2ccccc12)CN(CC(=O)N[C@@H](CCCCN)CN(CC(=O)N[C@@H](CC1CCC1)CN(CC(=O)N[C@@H](C)CN(CC(N)=O)S(C)(=O)=O)S(=O)(=O)CC(C)C)S(C)(=O)=O)S(C)(=O)=O)S(C)(=O)=O)S(C)(=O)=O)S(=O)(=O)c1ccc(Cl)cc1`, the Stability entry in data set [2] and in data set [7] was “Stable” in each case. Moreover, the Kd was 0.026 µM in data set [1] and 0.221 µM in [6]. Also, the IC50 was 0.891 µM in [1] (read-out: IC50) and 3.6 µM in [6]. Moreover, the outcome in [13], in data set [4] and in data set [12] was Active. For the same molecule, in [14], the Ratio worked out at 10. Also, the outcome in [5] was inactive. Besides, the inhibition entry in data set [11] was “Active”.

With `CC(=O)N[C@@H](CC(C)C)CN(CC(=O)N[C@@H](Cc1ccccc1)CN(CC(=O)N[C@@H](CCC(=O)O)CN1CC(=O)N[C@@H](Cc2c[nH]c3ccccc23)CN(S(C)(=O)=O)CC(=O)N[C@@H](CCCCN)CN(CC(=O)N[C@@H](CC(C)C)CN(CC(=O)N[C@@H](C)CN(CC(N)=O)S(C)(=O)=O)S(=O)(=O)CC(C)C)S(=O)(=O)CC/C=C/CCCCS1(=O)=O)S(C)(=O)=O)S(=O)(=O)c1ccc(Cl)cc1`, the Stability entry in [2] and in data set [7] was “Stable” throughout. The IC50 came to 3.6 µM in [1] (read-out: IC50) and 6.6 µM in data set [6]. Also, in data set [4], the Activity was 25%. In addition, the inhibition entry in data set [8], in data set [9] and in data set [10] was “Active” throughout.
